Assay results as given in ChEMBL document CHEMBL4007404, “Identification of High-Potency Human TLR8 and Dual TLR7/TLR8 Agonists in Pyrimidine-2,4-diamines” (J Med Chem, 2017).
Active and inactive are the calls of the source. The rule behind the calls is not given here.

Columns and labels:
[1] = biological target: T1, Toll-like receptor 7 (Homo sapiens) (UniProt Q9NYK1); test: Agonist activity at TLR7 in human whole blood assessed as induction of IFN-alpha/beta by measuring increase in secreted alkaline phosphatase level pretreated for 24 hrs followed by HEK-IFN-alpha/beta reporter cell addition after 24 hrs by spectrophotometric method
T1 sequence (whole entry): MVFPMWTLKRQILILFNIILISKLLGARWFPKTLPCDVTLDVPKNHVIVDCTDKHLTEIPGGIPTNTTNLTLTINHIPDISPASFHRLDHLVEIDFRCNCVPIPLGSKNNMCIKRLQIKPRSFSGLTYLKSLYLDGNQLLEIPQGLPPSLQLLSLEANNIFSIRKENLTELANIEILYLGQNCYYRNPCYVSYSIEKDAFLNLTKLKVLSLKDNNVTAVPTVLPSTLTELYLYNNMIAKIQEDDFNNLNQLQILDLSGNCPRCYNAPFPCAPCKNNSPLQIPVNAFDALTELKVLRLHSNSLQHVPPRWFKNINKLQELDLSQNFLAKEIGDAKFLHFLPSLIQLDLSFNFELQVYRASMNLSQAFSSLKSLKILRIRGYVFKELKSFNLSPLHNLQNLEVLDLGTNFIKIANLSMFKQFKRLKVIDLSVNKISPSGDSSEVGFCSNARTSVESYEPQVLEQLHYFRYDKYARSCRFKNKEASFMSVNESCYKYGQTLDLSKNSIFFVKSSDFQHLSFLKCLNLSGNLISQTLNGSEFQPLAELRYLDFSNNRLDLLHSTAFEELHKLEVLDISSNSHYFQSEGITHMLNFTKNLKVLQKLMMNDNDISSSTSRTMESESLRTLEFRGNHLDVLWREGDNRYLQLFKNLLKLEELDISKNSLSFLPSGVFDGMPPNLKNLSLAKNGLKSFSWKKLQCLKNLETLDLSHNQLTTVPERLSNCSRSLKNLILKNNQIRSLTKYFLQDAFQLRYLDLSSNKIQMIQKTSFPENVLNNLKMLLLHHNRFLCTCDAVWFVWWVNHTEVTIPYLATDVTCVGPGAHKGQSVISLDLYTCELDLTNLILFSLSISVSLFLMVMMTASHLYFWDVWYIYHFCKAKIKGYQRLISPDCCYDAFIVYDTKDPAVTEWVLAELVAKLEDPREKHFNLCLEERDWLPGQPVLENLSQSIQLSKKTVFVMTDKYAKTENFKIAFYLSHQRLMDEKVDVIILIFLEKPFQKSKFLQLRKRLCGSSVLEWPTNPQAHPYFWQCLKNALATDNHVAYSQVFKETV
Procedure, shortened: (§1)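 Heparinized human whole blood, diluted 1:2 in RPMI with 10% FBS, was incubated with serial compound dilutions at 37°C for 24 h. Supernatant was moved by liquid handler onto HEK-IFNα/β, HEK-IFNγ or HEK-TNFα/IL-1β reporter cells (1x10⁶ cells/mL, DMEM with 10% FBS) for 24 h at 37°C. Plates were washed and given detection medium for 16 h, then sAP read at 620 nm. Calibration used serum spiked with IFN-α, IFN-γ or TNF-α.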

[2] = biological target: T2, Toll-like receptor 8 (Homo sapiens) (UniProt Q9NR97); test: Agonist activity at TLR8 in human whole blood assessed as induction of TNF-alpha/IL-1beta by measuring increase in secreted alkaline phosphatase level pretreated for 24 hrs followed by HEK-TNF-alpha/IL-1beta reporter cell addition after 24 hrs by spectrophotometric method; procedure, shortened: as §1
T2 sequence (whole entry): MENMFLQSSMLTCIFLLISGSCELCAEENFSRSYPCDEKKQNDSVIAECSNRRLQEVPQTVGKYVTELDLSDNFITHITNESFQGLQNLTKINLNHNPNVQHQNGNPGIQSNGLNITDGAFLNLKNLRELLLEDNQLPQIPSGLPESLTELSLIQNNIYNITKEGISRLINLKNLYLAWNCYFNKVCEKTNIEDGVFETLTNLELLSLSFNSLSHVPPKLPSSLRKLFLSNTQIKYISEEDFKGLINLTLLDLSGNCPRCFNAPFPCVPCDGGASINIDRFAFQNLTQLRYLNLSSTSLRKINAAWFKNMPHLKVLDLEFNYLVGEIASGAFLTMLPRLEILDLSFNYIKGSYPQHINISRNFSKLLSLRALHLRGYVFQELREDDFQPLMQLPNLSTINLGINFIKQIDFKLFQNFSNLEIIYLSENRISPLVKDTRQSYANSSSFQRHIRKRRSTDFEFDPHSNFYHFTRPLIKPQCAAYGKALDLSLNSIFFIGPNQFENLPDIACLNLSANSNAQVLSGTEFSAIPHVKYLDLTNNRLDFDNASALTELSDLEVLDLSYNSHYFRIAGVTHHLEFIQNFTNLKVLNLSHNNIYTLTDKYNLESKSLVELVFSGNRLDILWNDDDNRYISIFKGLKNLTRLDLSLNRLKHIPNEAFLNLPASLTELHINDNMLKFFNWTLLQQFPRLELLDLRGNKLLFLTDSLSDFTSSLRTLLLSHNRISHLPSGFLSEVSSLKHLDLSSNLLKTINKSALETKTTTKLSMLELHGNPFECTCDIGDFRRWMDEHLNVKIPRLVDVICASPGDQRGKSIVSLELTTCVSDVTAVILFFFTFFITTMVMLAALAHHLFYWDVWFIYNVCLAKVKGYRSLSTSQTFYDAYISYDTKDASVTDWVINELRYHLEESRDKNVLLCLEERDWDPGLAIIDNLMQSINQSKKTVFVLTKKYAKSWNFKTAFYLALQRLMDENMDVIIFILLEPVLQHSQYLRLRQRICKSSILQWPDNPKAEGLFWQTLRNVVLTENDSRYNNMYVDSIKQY

[3] = biological target: T2, Toll-like receptor 8 (Homo sapiens); test: Agonist activity at TLR8 in human […] conventional dendritic cells assessed as upregulation of CD80 expression after 16 hrs by efluor 780 dye based flow cytometry
Procedure, shortened: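 Human PBMCs were incubated with serial compound dilutions at 37 °C for 16 h, with DMSO controls. Cells were stained with eFluor780 viability dye, then lineage and DC antibodies plus CD80 PE, and fixed. 250,000 gated events were acquired. pDCs were gated as Live Lin⁻ CD123⁺ CD303⁺ CD304⁺ HLA-DR⁺. cDCs were gated as Lin⁻ CD1c⁺ CD141⁻ CD11c⁺ HLA-DR⁺ or Lin⁻ CD141⁺ CD1c⁻ HLA-DR⁺. Median fluorescence intensity was quantified.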

[4] = biological target: T2, Toll-like receptor 8 (Homo sapiens); test: Agonist activity at TLR8 in human whole blood assessed as induction of IFN-gamma by measuring increase in secreted alkaline phosphatase level pretreated for 24 hrs followed by HEK-IFN-gamma reporter cell addition after 24 hrs by spectrophotometric method; procedure, shortened: as §1

Activity [1]: Active
Activity [2]: Active
Activity [3]: Active
Activity [4]: Active
SMILES: CCCCNc1nc(N)nc(C)c1CCCN1CCOCC1
